Assay outcomes as filed in PubChem.
In the library only some 3.1% were active in any assay of this set; here they are far more common.
CHO parental Ca – ATP-evoked calcium signal inhibitors, parental CHO, primary screen, counter-screen for OX1R antagonist project, cell-based, fluorescence, Fluo-8 calcium dye; parental CHO-K1, ATP-induced calcium, Fluo-8 fluorescence; AID 463079, 2010; inhibition, % at 5.6 µM; 330,000 compounds, 0.63% hits;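 active means inhibition above that plate's mean sample inhibition plus 3 SD, cut at about 26% in these data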;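 further: 0% = ATP-challenged DMSO wells and 100% = DMSO wells without ATP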
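Test system: untransfected parental CHO cell line. Compound: one dose, 5.6 µM nominal. Detection: intracellular calcium via Fluo-8 no-wash fluorescent dye. Measure: % inhibition. Benchmarks: ATP-challenged DMSO wells low, unchallenged DMSO wells high.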
OX1R antag-1 – antagonists of human orexin 1 receptor (OX1R); OX1R-expressing cells, FRET antagonist read-out; inhibition, % at 6.6 µM; 330,000 compounds, 1.8% hits; AID 485270, 2010; in the data active means inhibition mostly above about 38%, no sharp cut-off; inactive means mostly below about 40%;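 further: 0% = agonist challenge alone and 100% = reference antagonist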
GPR7 antagonist – GPR7 receptor antagonists, primary screen, cell-based, fluorescence, single concentration; GPR7-expressing cells, fluorescence antagonist assay; inhibition, % at 4.4 µM; 290,000 compounds, 1.1% hits; AID 1861, 2009; in the data active means inhibition above about 16%, passing the limit was not always enough;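 further: cells stimulated with the agonist NPW; 0% = agonist with vehicle and 100% = vehicle without agonist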
Target sequence (P48145 whole entry, looked up): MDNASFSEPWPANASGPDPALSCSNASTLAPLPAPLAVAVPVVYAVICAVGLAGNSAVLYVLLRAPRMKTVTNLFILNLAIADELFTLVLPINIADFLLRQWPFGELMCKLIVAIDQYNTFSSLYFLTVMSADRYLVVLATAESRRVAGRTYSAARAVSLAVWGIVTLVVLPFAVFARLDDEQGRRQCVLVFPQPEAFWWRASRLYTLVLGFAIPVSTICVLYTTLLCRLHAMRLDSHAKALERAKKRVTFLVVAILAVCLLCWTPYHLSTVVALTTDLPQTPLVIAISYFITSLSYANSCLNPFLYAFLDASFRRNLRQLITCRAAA
OX1R antag-2 – OX1R (HCRTR1) antagonists, primary screen, fluorescence, CHO/OX1R cells, Fluo-8 calcium, orexin A | Orexin/Hypocretin receptor type 1 (Homo sapiens), O43613 | Fluo-8 calcium fluorescence | inhibition, % at 5 µM | 330,000 compounds, 0.43% hits;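 active means inhibition above its plate's threshold, mean inhibition of all tested compounds on the plate plus 3 SD, cut at about 37% in these data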;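 further: 0% = orexin A challenge wells and 100% = SB-334867-A antagonist wells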
GalR3 antag – GalR3 antagonists in HEK293 cells, primary screen, cell-based, fluorescence readout; Galanin receptor type 3 (Homo sapiens), O60755; HEK293 GalR3-CNG cAMP membrane potential fluorescence; galR3 body fused to GalR1 C-terminus; inhibition, % at 3 µM; 360,000 compounds, 0.44% hits;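 active means inhibition above the screen-wide average plus 3 SD, cut at about 13% in these data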;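 further: forskolin and galanin both at EC90 stimulate the cells; cAMP rise reported by CNG channel membrane potential dye signal; 0% = forskolin plus galanin with DMSO and 100% = forskolin alone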
Target sequence (O60755 1-299 limits assumed): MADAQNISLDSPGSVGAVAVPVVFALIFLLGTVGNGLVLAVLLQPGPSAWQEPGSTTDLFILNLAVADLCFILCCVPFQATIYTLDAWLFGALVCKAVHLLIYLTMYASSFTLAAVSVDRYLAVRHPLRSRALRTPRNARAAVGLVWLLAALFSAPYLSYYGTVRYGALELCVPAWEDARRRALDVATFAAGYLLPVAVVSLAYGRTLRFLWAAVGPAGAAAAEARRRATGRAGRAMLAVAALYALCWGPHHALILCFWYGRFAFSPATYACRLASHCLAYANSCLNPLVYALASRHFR
* hit, by the source's call; / = no result shown.

SMILES	CHO parental Ca	OX1R antag-1	GPR7 antagonist	OX1R antag-2	GalR3 antag
O=c1[nH]c2c(=O)[nH]cnc2nc1-c1ccccc1	-6.0	40.0*	/	-0.3	-3.7
O=C(CCc1nc(-c2ccccc2F)no1)Nc1ccc(Oc2ccccc2)cc1	38.8*	54.9	-6.6	62.0*	-4.0
CN(CC(=O)Nc1cccc(F)c1)C(=O)CCCn1c(=O)oc2ccccc21	-9.3	7.1	/	-2.1	-1.1
Cc1[nH]cnc1C(=O)N/N=C/c1ccc([N+](=O)[O-])s1	4.5	71.2*	-3.6	-14.4	-10.9
COc1ccccc1CN1CCN(S(=O)(=O)c2ccc(C)cc2)CC1	-9.8	2.8	/	-44.7	-5.7
COc1ccc(/C=C/c2n[nH]c(=O)c(C#N)c2C)cc1	-23.7	43.0*	-17.8	-25.3	-8.6
COc1ccc(N(CC(=O)NCCc2ccc(OC)c(OC)c2)S(=O)(=O)c2c(C)noc2C)cc1	-29.6	28.6	-3.5	-16.5	-4.7
Cc1ccc(NC(=O)CCN2C(=O)c3ccccc3C2=O)c(C)c1	-6.8	0.1	-12.9	-14.3	-8.3
COc1cccc(CNC(=O)CN2C(=O)CSc3ccc(S(=O)(=O)N4CCOCC4)cc32)c1	-29.3	37.0*	5.4	-26.9	-9.5
S=C(NN=C1CCCCC1=NNC(=S)N1CCOCC1)N1CCOCC1	/	/	/	/	-2.7
Cc1ccc(/C=N/NC(=O)c2ccc(-c3ccccc3)cc2)o1	-8.1	14.2	-18.7	-6.2	-8.1
Cc1c(C(=O)O)cccc1-c1ccc(/C=C2\SC(=O)NC2=O)o1	-8.4	55.6*	5.3	-0.1	-8.6
CCc1ccc(S(=O)(=O)/N=C2\C=C(Nc3ccc(O)cc3)C(=O)c3ccccc32)cc1	-4.0	32.8	-31.8	15.3	/
C[C@@H]1Cn2cnc(C(=O)N(C)Cc3ccccc3)c2C(=O)N1	/	/	/	/	-4.5
Cc1cccn2c(=O)c3cc(C(=O)NCCc4ccccc4)c(=N)n(Cc4ccco4)c3nc12	-8.9	14.0	19.6	-26.7	-6.9
CC(C)(C)N(CC(=O)NC1CCCCC1)C(=O)CS(=O)CC(=O)Nc1ccc(F)cc1 (stereo not drawn)	-10.8	18.3	-4.2	-10.8	2.2
CC1(C(=O)NS(=O)(=O)c2ccccc2Cl)CCN1C(=O)CCc1ccccc1 (stereo not drawn)	/	/	/	/	9.0
CCc1ccc(/C=N/Nc2ncnc3nc[nH]c23)cc1	-11.8	17.0	-22.2	-16.0	2.9
CC(NC(=O)CSc1nnc(-c2cc3cc(Cl)ccc3o2)n1C)c1ccccc1 (stereo not drawn)	-13.3	54.4*	-4.1	-25.8	-3.8
COc1cc(O)c(CC=C(C)C)c(O)c1C(=O)CCc1ccc(O)cc1	38.9*	9.0	/	35.9	-8.5
COc1ccc(C(c2nnnn2C2CCCC2)N2CCC(C)CC2)c(OC)c1 (stereo not drawn)	-14.6	1.7	4.4	-21.7	-2.6
O=C(NCC1CCCO1)c1cc2c([nH]c3ccccc32)c(-c2cccc(Cl)c2)n1 (stereo not drawn)	0.6	49.6*	-5.8	8.7	/
O=C(CNC(=O)c1ccco1)N=Nc1c(O)[nH]c2ccc([N+](=O)[O-])cc12	2.5	62.7*	-10.4	-2.6	-7.8
CCOC(=O)N1CCN(c2ncnc3c2[nH]c2ccc(F)cc23)CC1	47.0*	67.7	10.4	52.4*	1.3
COc1cccc(CNC(=O)[C@H]2CCCN2C(=O)[C@H]2CCCN2C(=O)N2CCOCC2)c1	/	/	/	/	-7.4
SMILES	CHO parental Ca	OX1R antag-1	GPR7 antagonist	OX1R antag-2	GalR3 antag
Cc1ccc(C)c(S(=O)(=O)Nc2ccccc2C(=O)Nc2cc(C)on2)c1	-12.5	36.1*	1.4	-2.8	-7.9
Cc1ccc(C(C)NC(=O)/C(C#N)=C\c2c(C)[nH]c3ccccc23)cc1 (stereo not drawn)	33.0*	17.8	7.5	-5.1	-6.8
C[C@H](CO)N1C[C@H](C)[C@@H](CN(C)C(=O)Nc2cccc(C(F)(F)F)c2)OCc2cn(nn2)CCCC1=O	/	/	/	/	-4.1
O=C(Oc1c(Br)cc([N+](=O)[O-])cc1Br)c1cccnc1	-1.1	52.7*	-6.0	-15.1	-5.4
Cc1noc(C)c1NC(=O)N(C)C[C@@H]1OCc2cn(nn2)CCCC(=O)N([C@@H](C)CO)C[C@H]1C	/	/	/	/	-6.9
CCCCNc1c(-c2ccc(SC(C)CC)c(OC)c2)nc2ccc(C)cn12 (stereo not drawn)	44.4*	67.8*	/	41.8	-2.8
C/C(=N\NC(=O)CCc1c(C)n[nH]c1C)c1ccc([N+](=O)[O-])cc1	-4.2	27.5	1.2	-8.1	-1.8
CCOc1ccc(Nc2oc(-c3cccs3)nc2C#N)cc1	3.9	56.8*	-16.1	19.0	-10.1
COc1cc(C(=O)ON=C2C=C(C)C(=O)C(C)=C2)cc(OC)c1OC	-4.1	75.3*	5.0	-15.0	-5.3
O=C(N/N=C/c1ccc(-c2ccc([N+](=O)[O-])cc2)o1)c1cccnc1	-28.3	30.5	-6.5	-15.8	-0.8
C[C@@H]1CN([C@H](C)CO)C(=O)c2c(c3ccccc3n2C)-c2ccccc2CO[C@H]1CN(C)C(=O)CCC(F)(F)F	/	/	/	/	-7.3
CC(C)CN1C(=O)c2ccc(C(=O)Nc3nccs3)cc2C1=O	-7.8	13.9	-5.8	-20.9	-5.2
CCn1cc(S(=O)(=O)NC(C)c2cc(OC)ccc2OC)cn1 (stereo not drawn)	0.0	13.5	-12.9	9.8	0.2
CCC(C)NC(=O)C(NS(=O)(=O)c1cccc2nsnc12)c1ccccc1 (stereo not drawn)	-11.6	28.1	16.4	-30.0	-3.9
Cc1cccc(NC(=O)COC(=O)CN2C(=O)c3ccccc3C2=O)c1	/	/	/	/	-5.9
CCOc1ccccc1CNC(=O)CCN1C(=O)COc2ccccc21	-0.2	26.3	6.9	2.8	-0.7
O=C(Nc1nc2ccccc2s1)c1ccc(Cl)s1	-12.0	43.4*	-13.6	-7.9	-6.5
O=C(O)C1(P(=O)(c2ccc(Cl)cc2)c2ccc(Cl)cc2)CC1	-0.6	-3.4	-3.6	3.6	0.5
Cc1cc(C(=O)N/N=C/c2cc(Cl)cc([N+](=O)[O-])c2O)n[nH]1	-2.0	66.4*	-11.5	-17.3	4.1
CC(C)c1ccccc1-n1c(SCC(=O)N2CCc3ccccc3C2)nc2ccccc2c1=O	-13.2	73.3*	18.3	23.8	-4.2
COc1ccccc1CCNC(=O)CSc1nnc2ccc(-c3ccncc3)nn12	-11.9	39.2*	-1.7	-19.9	3.1
O=C(COC(=O)CNC(=O)c1ccc(Cl)c([N+](=O)[O-])c1)NC(=O)c1ccccc1	-2.5	51.0*	-6.7	-7.9	-3.7
Cc1n[nH]c(=S)n1/N=C/c1ccccc1	-7.4	11.2	-4.6	1.2	1.1
O=[N+]([O-])c1ccc(O)c2cccnc12	-4.2	66.5*	6.2	-10.3	3.5
CC(C)Nc1ncnc2ccc(Br)cc12	28.9*	24.9	-16.6	19.0	-5.0
O=[N+]([O-])c1ccc2c(c1)S(=O)c1ccccc1-2 (stereo not drawn)	-28.1	75.0*	-15.0	-5.6	0.0
